TRPC4 inh – blocks the mouse TRPC4 cation channel. Q9QUQ5. HEK293 TRPC4beta/mu-opioid, DAMGO-evoked Fluo4 calcium flux; stronger effect = lower value. B-score at 10 µM. hit rate 0.39% among 300,000. AID 2247;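 active means B-score over 3 SD under the library average, no early fluorescence shift, positive overall ratio signal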
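material = TRPC4beta/mu-opioid receptor HEK293 cell line | probe or stimulus = sequential submaximal and maximal DAMGO stimulation | compound dosing = one concentration per compound | measured by = Fluo4 Ca2+ flux fluorescence | evaluation = integrated fluorescence ratio relative to baseline, converted to per-well B score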
TRPC4 act – opens the mouse TRPC4 cation channel; Q9QUQ5; HEK293 TRPC4beta/mu-opioid, Fluo4 calcium fluorescence; stronger effect = higher value; B-score at 10 µM; hit rate 0.49% among 310,000; AID 2237;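 active means B-score above 5 SD of library B-scores, and initial fluorescence ratio not above library mean plus 5 SD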;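 further: positive B-score marks a calcium rise read as TRPC4 activation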
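System – HEK293 cells stably co-expressing mouse TRPC4beta and mu-opioid receptor · Signal – Fluo4 calcium-sensitive dye fluorescence, kinetic, 1 Hz baseline · Benchmarks – buffer (low) and maximal DAMGO (high) · Read-out – B score of integrated fluorescence ratio per well · Incubation – dye loading 45 min room temperature, 110 s kinetic read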
TRPC6 inh – mouse TRPC6 channel inhibition; Q61143; HEK293-TRPC6, membrane potential dye, ACh-evoked depolarization; stronger effect = lower value; B-score at 10 µM; hit rate 1.1% among 310,000; AID 2553;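 active means B-score under library mean minus 3 SD, initial fluorescence not abnormally high, positive integrated signal ratio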;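 further: B-score derived from integrated fluorescence ratio over the kinetic read; more negative B-score means stronger inhibition of depolarization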
TRPC6 activator – activators of mouse TRPC6 channel; Q61143; HEK293-TRPC6 membrane potential dye fluorescence; stronger effect = higher value; B-score at 10 µM; hit rate 0.13% among 310,000; AID 2550;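 active means B-score of the integrated fluorescence ratio above library mean plus 3 SD, and starting fluorescence ratio within library mean plus 5 SD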;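 further: higher score means more depolarization so channel activation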
Yeast superoxide – lowers age-related superoxide in aged yeast cells | S. cerevisiae aged cells, superoxide DHE fluorescence; stronger effect = lower value | superoxide response (% of plate mean), % at 10 µM | hit rate 0.18% among 330,000 | AID 2690;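 active means superoxide response under a set limit, about three screen SD below normal, cut at about 65% in these data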;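 further: yeast aged for seven days with compound at 30 °C before DHE staining; 100% = average MFI of all compound-treated wells on the plate with controls excluded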
TRPC4 PAM – allosteric potentiators of mouse TRPC4 channel; Q9QUQ5; HEK293 TRPC4beta/mu-opioid, DAMGO EC20, Fluo-4 Ca2+ flux; stronger effect = higher value; B-score at 10 µM; hit rate 0.42% among 310,000; AID 2227;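 active means B-score of calcium response area above 5 SD of library B-scores, with initial fluorescence ratio within 5 SD of library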;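 further: B-score of integrated fluorescence ratio over time as area under calcium response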
Numbers without * were called inactive; i = inactive; nt = no result shown. A selection: hits, their analogues and other compounds. The true share with any hit is near 2.3%.

SMILES	TRPC4 inh	TRPC4 act	TRPC6 inh	TRPC6 activator	Yeast superoxide	TRPC4 PAM
CCOc1cccc(CN2CCCC(C(=O)c3cccc(C(F)(F)F)c3)C2)c1O (centres undefined)	-6*	i	i	i	107	i
CCN(Cc1ccncc1)C(=S)Nc1ccccc1	i	i	i	i	84	i
C#CCNC(=O)C1=C[C@@H](c2cn(C(C)=O)c3ccccc23)C[C@@H](OCc2ccc(CO)cc2)O1	i	i	i	i	nt	i
O=C(Nc1ccccc1)N1CCN(c2nc3ccccc3s2)CC1	i	43*	i	i	86	i
O=C(CCCSc1nc2ccccc2[nH]1)NCc1ccccc1	i	i	i	i	97	i
CC(OC(=O)CNC(=O)c1ccccc1F)C(=O)Nc1nc(-c2ccccc2)cs1 (centres undefined)	-6*	i	i	i	80	i
Cc1noc(NS(=O)(=O)c2ccc(NC(=O)CCCOc3ccc(Cl)cc3Cl)cc2)c1C	i	i	i	i	103	i
CCCCN(CC)CCNC(=O)c1cc2c(=O)n(C)c3ccccc3c2s1	i	i	i	i	75	16*
O=c1[nH]c(C2CCCN(S(=O)(=O)c3ccccc3)C2)nc2c1nnn2Cc1ccccc1Br (centres undefined)	i	i	i	i	99	10*
CC1(C)CC(NC2C3CC4CC(C3)CC2C4)CC(C)(C)N1 (centres undefined)	i	i	i	i	118	12*
Cc1nn(C)c(C)c1Sc1ccc(Br)cc1	-6*	i	i	i	96	i
CSCCCNC(=O)c1ccc(OC2CCN(CCc3ccccc3)CC2)cc1	i	58*	i	i	104	i
Cc1ccc(-c2cc(C(=O)NCCCN3CCOCC3)c3ccccc3n2)cc1	i	i	i	i	86	i
CN(Cc1cnn(C)c1)C(=O)c1ccc(OC2CCN(CCc3ccccc3)CC2)cc1	-6*	i	i	i	89	i
C/C(Cc1ccccc1)=N\NC(=O)CNC(=O)COc1cccc(C)c1	i	80*	i	i	91	i
C=CCn1c(CCNC(=O)C(C)(C)C)nc2ccccc21	i	146*	i	i	97	i
CSc1ccccc1OCc1cc(C(=O)N2CCN(C)C(c3ccccc3)C2)no1 (centres undefined)	i	i	i	i	96	i
Cn1c(C(=O)O)cnc1Sc1ncc(C(F)(F)F)cc1Cl	i	i	i	i	104	i
Cc1ccccc1C(=O)NNC(=S)NC(=O)c1ccc(Cl)cc1Cl	i	249*	i	i	241	i
CC(C)C[C@@H](COc1ccccc1)N1CCN(Cc2ccccc2)CCC1=O	i	52*	i	i	89	i
COc1cccc(C=NCCCN=Cc2cccc(OC)c2O)c1O	i	i	i	i	112	i
CN(C)/C=N/c1cc(=O)n(Cc2ccccc2)c(=O)n1C	i	i	i	i	101	i
COC(=O)c1sccc1NC(=S)N1CCN(C)CC1	i	50*	i	i	97	i
Cc1ccc(Cn2c(=N)c(C(=O)NC3CCCCC3)cc3c(=O)n4ccccc4nc32)cc1	i	i	i	i	117	20*
O=S(=O)(c1ccc(Oc2ccc(-c3nnco3)cc2)nc1)N1CCC(Cc2ccccc2)CC1	i	i	i	i	87	i
SMILES	TRPC4 inh	TRPC4 act	TRPC6 inh	TRPC6 activator	Yeast superoxide	TRPC4 PAM
CN(C)CCN(C(=O)c1ccc(S(=O)(=O)N(C)c2ccccc2)cc1)c1nc2cc3c(cc2s1)OCO3	i	i	i	i	107	i
NC(N)=NS(=O)(=O)c1ccc(N/C=C\C(=O)c2ccncc2)cc1	i	i	i	i	94	i
CCOC(=O)N1CCC(NC(=O)c2cccc3c2C(=O)N(c2ccc(OC)cc2)C3)CC1	i	i	-7.8*	i	101	i
OC(C#CCN1CCOCC1)c1cccs1 (centres undefined)	i	77*	i	i	101	i
CC(=O)Nc1ccc(NC(=O)C(C)OC(=O)C2CCN(S(=O)(=O)c3cccs3)CC2)cc1 (centres undefined)	i	i	i	i	96	i
Cc1cc(C)c2nc(N(CCN(C)C)C(=O)c3ccc(S(=O)(=O)N(C)CC4CCCO4)cc3)sc2c1 (centres undefined)	i	i	i	i	100	i
O=C(O)c1ccc(N2C(=O)CC(Cc3ccccc3)C2=O)cc1 (centres undefined)	i	i	i	i	97	i
Cc1cc(-n2c(C)cc(C(=O)CCl)c2C)no1	i	i	i	i	118	i
CSc1nnc(-c2cc3c(s2)-c2ccccc2CC3)o1	nt	nt	nt	nt	88	nt
O=C(c1sc2ccccc2c1Cl)N(Cc1ccccc1)C1CCS(=O)(=O)C1 (centres undefined)	i	107*	i	i	102	i
CC(=O)N1c2ccccc2C(C)(c2ccccc2)CC1(C)C (centres undefined)	-6*	i	i	i	98	i
Cc1cc(-c2csc3nc[nH]c(=S)c23)cc(C)c1C	i	i	i	i	87	i
O=C(CCNC(=O)c1ccc(Br)cc1)Nc1ccccc1N1CCCCC1	-6*	i	i	i	82	i
COc1ccc(C2C([N+](=O)[O-])=C(C)N(C)C(=O)N2C)cc1OC (centres undefined)	i	i	i	i	102	i
CCCCN(CC)CCCNC(=S)Nc1ccc2nc3n(c(=O)c2c1)CCCCC3	i	i	i	i	98	10*
Cc1ccccc1C(=O)N1CCC(C(=O)Nc2cc(C(F)(F)F)ccc2N2CCCC2)CC1	i	i	i	i	108	i
NS(=O)(=O)c1ccc(N2N=C(c3ccccc3)CC2c2ccccc2)cc1 (centres undefined)	i	i	i	i	96	11*
COc1ccc2c(c1)[nH]c1c(N3CCN(Cc4ccc5c(c4)OCO5)CC3)ncnc12	i	i	i	i	110	i
COc1ccc(N2CCN(CCCNC(=O)Nc3ccccc3)CC2)cc1	i	i	i	i	99	i
COc1cc(NC(=O)CCN2CCN(C/C=C/c3ccccc3)CC2)cc(OC)c1	i	73*	i	i	111	10*

Source: PubChem (several laboratories)
